This is a sample that favours compounds with a hit; in the whole collection about 0.73% have one here.
C-LANA FP: inhibitors of KSHV C-LANA binding to DNA, primary screen, biochemical, fluorescence polarization, FAM-LBS DNA, MBP-C-LANA, single point | Kaposi's sarcoma herpesvirus LANA C-terminal domain (residues 932-1162) DNA binding | inhibition, % at 9 µM | 0.078% of 340,000 active | AID 504423, 2011;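 active = highest replicate inhibition at or above 60% at 9 µM, even if other replicates fall short; inactive = all replicates below 60% inhibition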
DDE Tn7 FP inh: inhibitors of Tn7 peptide binding to fibrin DD(E), primary screen, biochemical, fluorescence polarization, human fibrin, Tn7 probe | 0.13% of 370,000 active | inhibition, % at 8.3 µM | FP displacement of FITC-Tn7 peptide from fibrin DD(E); 0% = median of compound wells per plate | Fibrinogen beta chain (Homo sapiens), P02675 | AID 720508, 2013;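 active = inhibition above the mean of compounds falling within the control limits plus 3 SD of them, cut at about 14% in these data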
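system = human fibrin DD(E) protein | quantity = DD(E) 2 µM final | medium = Tris/NaCl/CaCl2 buffer, pH 7.8 | also added = labelled Tn7 tracer, 0.1 µM | compound dosing = single point at 8.3 µM | timing = compound with protein 10 min, then 3 h after probe, room temperature | signal = FP measurement | benchmarks = Aha-Tn7 high control | repeats = one replicate per compound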
Keap1-Nrf2 PPI: Keap1-Nrf2 protein-protein interaction inhibitors, primary screen, biochemical, fluorescence polarization, single point; Kelch-like ECH-associated protein 1 (Homo sapiens), Q14145; Keap1 Kelch-Nrf2 peptide fluorescence polarization, 1536-well; inhibition, % at 9.4 µM; 0.15% of 340,000 active; AID 504523, 2011; in the data active = inhibition above about 12%;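 also: human Keap1 Kelch domain with fluorescein labeled Nrf2 9mer peptide probe; higher means more block of Keap1 binding to Nrf2 peptide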
Target sequence (Q14145 whole entry, looked up, the tested form may be a part): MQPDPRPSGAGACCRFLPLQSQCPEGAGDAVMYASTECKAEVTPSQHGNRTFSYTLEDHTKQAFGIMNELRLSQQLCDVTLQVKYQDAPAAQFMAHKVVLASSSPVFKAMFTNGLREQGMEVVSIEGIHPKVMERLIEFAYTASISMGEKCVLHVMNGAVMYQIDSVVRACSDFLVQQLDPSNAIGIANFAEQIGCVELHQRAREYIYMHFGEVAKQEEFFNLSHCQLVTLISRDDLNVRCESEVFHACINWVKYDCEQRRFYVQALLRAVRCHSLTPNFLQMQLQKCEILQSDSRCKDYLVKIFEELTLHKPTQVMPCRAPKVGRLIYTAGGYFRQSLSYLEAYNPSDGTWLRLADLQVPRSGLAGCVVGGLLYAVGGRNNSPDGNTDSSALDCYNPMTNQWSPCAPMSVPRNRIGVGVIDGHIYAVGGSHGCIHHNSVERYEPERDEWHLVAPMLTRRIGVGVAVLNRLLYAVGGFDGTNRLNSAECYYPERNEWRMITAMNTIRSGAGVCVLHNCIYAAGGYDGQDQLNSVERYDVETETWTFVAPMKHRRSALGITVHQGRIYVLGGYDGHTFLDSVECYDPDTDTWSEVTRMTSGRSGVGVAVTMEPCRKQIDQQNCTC
Cardiac RTF inh: cardiac RTF calcium sensitivity inhibitors, primary screen, biochemical, IANBD-TnC fluorescence, EC70 calcium. Troponin I, cardiac muscle (Homo sapiens) + Troponin T, cardiac muscle (Homo sapiens) + …. IANBD-labeled cardiac RTF, Ca2+ fluorescence. 0.12% of 340,000 active. inhibition, % at 7.15 µM. AID 493244, 2011;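 active = inhibition above the mean inhibition of all tested compounds plus 3 SD, cut at about 17% in these data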;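 also: assay run at fixed EC70 calcium of 1.6 mM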
cardiac RTF act: cardiac RTF calcium sensitivity activators, primary screen, biochemical, IANBD-TnC fluorescence, EC20 calcium. Troponin I, cardiac muscle (Homo sapiens) + Troponin T, cardiac muscle (Homo sapiens) + …. IANBD-labeled TnC RTF fluorescence at EC20 calcium; 0% EC20 calcium, 100% full calcium. activation, % at 7.2 µM. 0.24% of 340,000 active. AID 493008, 2010;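 active = activation above the mean over all tested compounds plus 3 SD, cut at about 30% in these data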;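 also: rise in fluorescence read as greater calcium sensitivity of cardiac thin filaments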
Tn6 DDE FP: inhibitors of Tn6 peptide binding to fibrin DD(E), primary screen, biochemical, fluorescence polarization, human fibrin, Tn6 probe; Fibrin DD(E) TRITC-Tn6 fluorescence polarization displacement; inhibition, % at 8.3 µM; 0.21% of 370,000 active;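 active = inhibition above a per-campaign cutoff: mean of compounds within control limits plus 3 SD, cut at about 15% in these data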
Numbers stand for hits; 0 = inactive; - = no result shown; + = active, no number.

SMILES | C-LANA FP | DDE Tn7 FP inh | Keap1-Nrf2 PPI | Cardiac RTF inh | cardiac RTF act | Tn6 DDE FP
COC(=O)c1ccc(CS(=O)(=O)c2ccc(F)cc2)o1 | 0 | 0 | 0 | 0 | 32 | 0
C/C(=N/NC(=O)c1ccncc1)c1cc2ccc(O)cc2oc1=O | 75 | 0 | 0 | 0 | + | 0
Oc1ccc(C[C@H]2CN([C@@H](Cc3ccccc3)CN3CCC[C@@H]3CN3C(=S)NC[C@@H]3Cc3ccccc3)C(=S)N2CC2CCCCC2)cc1 | - | 0 | - | - | - | 0
CCCCOCCCNC(=O)C[C@@H]1C[C@]2(C(=O)OCC)CCC3=C2N(CCC3)C1=O | - | 0 | - | - | - | 0
Clc1ccccc1N=Nc1ccccn1 | 0 | 0 | 14 | 0 | 0 | 0
COc1ccc(C2C(C(C)=O)=C(C)N=c3s/c(=C\c4cc(C)n(C)c4C)c(=O)n32)c(OC)c1 (centres undefined) | 0 | 0 | 0 | 0 | 110 | 0
COc1cc(/C=C(\C#N)c2nc3ccccc3s2)ccc1OCC(=O)Nc1ccccc1 | 0 | - | 0 | 0 | 34 | -
O=S(=O)(N1CCCCC1)n1nnc2cc3ccccc3cc21 | - | 0 | - | - | - | 0
Cc1ccc(NC(=O)Cc2nnc(SCC(=O)Nc3nncs3)n2C)c(C)c1 | 0 | 0 | 0 | 0 | 0 | 0
CCNC(=O)/C(C#N)=C/c1c(N2CCCCCC2)nc2c(C)cccn2c1=O | 0 | 0 | 0 | 0 | 0 | 0
CCCCCC[C@H](CC)CN(C(=O)Oc1ccccc1)c1ccccc1 | - | 0 | - | - | - | 0
N#C/C(=C\C=C\c1ccccc1)c1nc(-c2ccc3c(c2)OCO3)cs1 | 0 | 0 | 0 | 0 | 34 | 0
CN1/C(=C/C=C(C#N)C#N)C(C)(C)c2ccccc21 | 150 | 0 | 0 | 0 | 0 | 0
O=C(O)CCCN1C(=O)/C(=C/c2cn(-c3ccccc3)nc2-c2cccs2)SC1=S | 0 | 0 | 0 | 0 | 31 | 0
C=CCN(CC#Cc1ccccn1)Cc1ccc(OC)cc1OC | - | 0 | - | - | - | 0
CC(C)C[C@H](NC1(C(=O)NC2CCCCC2)CCN(C)CC1)C(=O)NCC(c1ccccc1)c1ccccc1 | - | 0 | - | - | - | 0
CN1CC=C2C(C#N)=C(N)C(C#N)(C#N)C(CCc3ccccc3)C2C1 (centres undefined) | 0 | - | 20 | 0 | 35 | -
CC(=O)Nc1ccc(S(=O)(=O)NCC2CCN(C(=O)C(=O)c3cccs3)CC2)cc1 | - | 0 | - | - | - | 0
C/C=C/c1ccc([C@H]2[C@@H](CN(CC(C)C)S(=O)(=O)c3ccccc3[N+](=O)[O-])N(C(=O)Nc3cccc(OC)c3)[C@H]2CO)cc1 | - | 0 | - | - | - | 0
CCOC(=O)C1=CCN(S(=O)(=O)c2cccc(Cl)c2)C1c1cccc(C)c1 (centres undefined) | - | 0 | - | - | - | 0
Nc1nnnn1/N=C/c1cc(Cl)cc(Cl)c1O | 0 | 0 | 0 | 0 | 32 | 0
CN1\C(=C/C=C/C=C/C=[N+](C)C)C(C)(C)c2ccccc21 | 0 | 0 | 0 | 0 | 218 | 31
C=CCN1[C@@H](CC(C)C)COc2cc(F)ccc2S1(=O)=O | - | 0 | - | - | - | 0
COc1cc(N)c2ncccc2c1SC | - | 0 | - | - | - | 0
CCC(C)(C)C(=O)N1CCC(C(=O)NC2CCCc3ccccc32)CC1 (centres undefined) | - | 0 | - | - | - | 0
SMILES | C-LANA FP | DDE Tn7 FP inh | Keap1-Nrf2 PPI | Cardiac RTF inh | cardiac RTF act | Tn6 DDE FP
COc1ccc2nc3ccccc3nc2c1NC(=O)c1ccc(Cl)cc1Cl | 0 | 0 | 0 | 0 | 361 | 0
COc1ccc(C2C(C(C)=O)=C(C)N=c3s/c(=C\c4ccco4)c(=O)n32)c(OC)c1 (centres undefined) | 0 | 0 | 0 | 0 | 0 | 0
CCCCN1C(=O)C(C(=O)OCC)CC2=C1CCCC2=O (centres undefined) | 0 | 0 | 0 | 0 | 0 | 0
Nc1c(/C=C2/C=CC(=O)C(O)=C2)c(=O)nc2sc(CC(=O)N3CCCCC3)nn12 | 108 | 0 | 0 | 0 | 0 | 0
CC(C)CN1C(=O)C[C@]2(C(=O)N(C)c3ccc(NS(=O)(=O)C4CCCCC4)cc32)C1c1ccccc1 (some centres undefined) | - | 0 | - | - | - | 0
Cn1c(CN2CCCCC2)nc2cc(NC(=O)c3ccccc3Cl)ccc21 | 0 | 0 | 0 | 0 | 0 | 0
CN(C)c1ccc(/C=C/c2ccc3c4ccccc4ccc3[n+]2-c2ccccc2)cc1 | 0 | 0 | 0 | 0 | 0 | +
O=c1[nH][nH]c2c(N=Cc3ccccc3O)ccc(F)c12 | 87 | - | 0 | 34 | 0 | -
Nc1c(C(=O)c2ccc(Cl)cc2)sc2nsc(SCCN3CCOCC3)c12 | 0 | 0 | 0 | 0 | 33 | 0
COc1ccc(-n2c(Cc3cccs3)nnc2SCC(=O)Nc2cccc3ccccc23)cc1 | - | 0 | - | - | - | 0
COc1ccc(/C=c2\s/c(=C/C(=O)c3ccc(C)cc3)[nH]c2=O)cc1OC | 0 | 0 | 0 | 0 | 30 | 0
CCCCCn1nc(-c2ccccc2)c2nc3ccccc3nc21 | 94 | 0 | 0 | 0 | 0 | 0
O=C(O)c1ccc(NS(=O)(=O)c2ccc3c(c2)C2C=CCC2C(c2ccccc2F)N3)cc1 (centres undefined) | 108 | 0 | 0 | 0 | 0 | 0
COCCNC(=O)c1onc(CSc2ccccc2C)c1C(=O)O | 0 | 0 | 0 | 0 | 0 | 22
Nc1[nH]c(C(=O)c2ccccc2)c(-c2ccc(O)cc2)c1C(=O)NCCc1c[nH]c2ccccc12 | - | 0 | - | - | - | 0
CC(C)c1ccc(OCCCN2CCC(C(O)(c3ccccc3)c3ccccc3)CC2)cc1 | - | 0 | - | - | - | 0
Cc1cccc(NC(=O)c2ncn3c2C(=O)N[C@@H](C)C3)c1 | - | 0 | - | - | - | 0
O=C(C1COc2ccccc2O1)N1CCN(c2ccc(C(F)(F)F)cn2)CC1 (centres undefined) | 0 | 0 | 0 | 0 | 0 | 0
Cc1ccc(S(=O)(=O)Nc2nc3ccccc3nc2NCc2ccco2)cc1 | 0 | 0 | 0 | 0 | 0 | 44
COc1ccc(CNC(=O)C[C@H]2C[C@H](C(=O)N3CCCCC3)[C@@]3(C)c4[nH]c5cc(CCC(=O)N(C)C)ccc5c4CCN3C2=O)cc1OC | 0 | 0 | 0 | 0 | 0 | 16

Screening data (PubChem BioAssay)
